According to publication PMC9274295 (International Journal of Nanomedicine, 2022):
Where two headings read alike, the source gives them in different places.

Assays:
SKOV-3 cells = assay: Combination index of PTX and CBP; assay type: cell-based, Human; conditions: read-out: IC50 of a single drug
Procedure, shortened: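 SKOV-3 cells cultured in McCoy's 5A with 10% FBS and penicillin-streptomycin at 37°C, 5% CO2. Seeded at 5.0×10³ cells/well and left overnight. Exposed for 48 h to each drug alone and to mixtures at various ratios, with the mixtures' final PTX at 0.2–50.0 μM. CCK-8 added for 2 h, then absorbance read at 450 nm. Data given as mean ± SD, n = 3.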

SKOV-3 tumor = assay: In vivo targeting; conditions: 0.11 µg DiR/g i.v., 1-24 h, tumor-bearing NU/NU mice
Procedure, shortened: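 Tumors made by injecting 1.0×10⁷ SKOV-3 cells/100 µL into the right lower abdomen of female NU/NU mice aged 5–6 weeks. At about 400 mm³, mice were randomised to free DiR or DiR-labelled liposomes, given by tail vein. Mice were anaesthetised with 4.0% chloral hydrate and imaged at 1, 2, 6, 12 and 24 h. They were then killed for ex vivo imaging and quantification of the tumor, heart, liver, spleen, lungs and kidneys.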

## N.N.O=C([O-])C1(C(=O)[O-])CCC1.[Pt+2] [CBP, carboplatin]
SKOV-3 cells; single drug, SKOV-3 cells, 48 h, CCK-8
  IC50: 19.2 µM

## CCCCCCCCCCCCCCCCCCN1/C(=C/C=C/C=C/C=C/C2=[N+](CCCCCCCCCCCCCCCCCC)c3ccccc3C2(C)C)C(C)(C)c2ccccc21.[I-] [DiR]
SKOV-3 tumor
  Enrichment in the tumor site: not enriched in the tumor site

## CC(=O)O[C@H]1C(=O)[C@@]2(C)[C@H]([C@H](OC(=O)c3ccccc3)[C@]3(O)C[C@H](OC(=O)[C@H](O)[C@@H](NC(=O)c4ccccc4)c4ccccc4)C(C)=C1C3(C)C)[C@]1(OC(C)=O)CO[C@@H]1C[C@@H]2O [PTX, Paclitaxel]
SKOV-3 cells; Homo sapiens, SK-OV-3, 48 h
  IC50: 3.89 µM
